Measured values taken from ChEMBL document CHEMBL4145611, “Discovery of Marinoquinolines as Potent and Fast-Acting Plasmodium falciparum Inhibitors with in Vivo Activity” (J Med Chem, 2018).
Active and inactive are the calls of the source. No cut-off for these calls is given here.

Legend:
[1] = tested on: Plasmodium falciparum; experiment: Antiplasmodial activity against chloroquine-sensitive blood parasite forms of Plasmodium falciparum 3D7 infected in RBC by SYBR green assay; assay type: functional, organism-based; conditions: 3D7, Erythrocyte
In short: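 3D7 blood-stage cultures, sorbitol-synchronized twice beforehand, used at 5-10% parasitemia with >80% rings, diluted to 0.5% parasitemia and 2% hematocrit with graded compound (0.05% DMSO), triplicate; artesunate and chloroquine controls. SYBR green I lysis-buffer fluorescence at 485/535 nm; IC50 from curve fit relative to drug-free medium.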

[2] = tested on: Plasmodium falciparum; experiment: Antiplasmodial activity against chloroquine-sensitive asynchronous form of Plasmodium falciparum 3D7 infected in RBC after 72 hrs by SYBR green assay; assay type: functional, organism-based; conditions: 3D7, Erythrocyte
In short: (§1)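 Sorbitol-synchronized 3D7 cultures of each stage (or asynchronous) diluted to 0.5% parasitemia, 2% hematocrit, exposed to graded compound concentrations (0.05% DMSO) for 72 h in triplicate. Read-out: lysis buffer (20 mM Tris pH 7.5, 5 mM EDTA, 0.008% saponin, 0.08% Triton X-100) with SYBR green I 1:20000, fluorescence 485/535 nm, uninfected erythrocytes as background; IC50 by curve fitting versus drug-free growth.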

[3] = tested on: Plasmodium falciparum; experiment: Antiplasmodial activity against chloroquine-sensitive ring form of Plasmodium falciparum 3D7 infected in RBC after 72 hrs by SYBR green assay; assay type: functional, organism-based; conditions: 3D7, Erythrocyte; in short: as §1
[4] = tested on: Plasmodium falciparum; experiment: Antiplasmodial activity against chloroquine-sensitive trophozoite form of Plasmodium falciparum 3D7 infected in RBC after 72 hrs by SYBR green assay; assay type: functional, organism-based; conditions: 3D7, Erythrocyte; in short: as §1
[5] = tested on: Plasmodium falciparum; experiment: Antiplasmodial activity against chloroquine-sensitive schizont form of Plasmodium falciparum 3D7 infected in RBC after 72 hrs by SYBR green assay; assay type: functional, organism-based; conditions: 3D7, Erythrocyte; in short: as §1
[6] = tested on: Plasmodium falciparum; experiment: Antiplasmodial activity against chloroquine/pyrimethamine/sulfadoxine-resistant blood parasite forms of Plasmodium falciparum K1 infected in RBC by SYBR green assay; assay type: functional, organism-based; conditions: K1, Erythrocyte
In short: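 Sorbitol-synchronised K1 culture, mostly rings, at 0.5% parasitemia and 2% hematocrit exposed to serial compound dilutions (0.05% DMSO) in triplicate. Cells lysed with Tris/EDTA/saponin/Triton buffer containing SYBR green I; fluorescence read at 485/535 nm, uninfected erythrocytes as background. IC50 from curve fit versus drug-free growth.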

[7] = tested on: Plasmodium falciparum; experiment: Antiplasmodial activity against early ring stage form of Plasmodium falciparum assessed as induction of alterations in parasite morphology at 10 times IC50 concentration after 8 to 16 hrs by microscopic analysis; assay type: functional, organism-based
[8] = tested on: Plasmodium falciparum; experiment: Plasmodicidal activity against Plasmodium falciparum 3D7A infected in erythrocytes assessed as parasite survival at 10 times IC50 pre-incubated for 24 hrs followed by compound washout and measured after 24 hrs by […] incorporation assay (reference value: 100%); assay type: functional
[9] = tested on: Plasmodium falciparum; experiment: Plasmodicidal activity against Plasmodium falciparum 3D7A infected in erythrocytes assessed as parasite survival at 10 times IC50 pre-incubated for 48 hrs followed by compound washout and measured after 24 hrs by […] incorporation assay (reference value: 100%); assay type: functional
[10] = tested on: Plasmodium falciparum; experiment: (§2) Antiplasmodial activity against of male Plasmodium falciparum NF54 gametocytes assessed as inhibition of xanthurenic acid-stimulated gamete formation at 1 uM preincubated for 24 to 48 hrs followed by xanthurenic acid stimulation and measured after 20 mins by automated time-lapse microscopy relative to control; assay type: functional
In short: (§3)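 Mature NF54 gametocytes exposed to 1 µM compound (DMSO ≤0.25%) for 24 or 48 h, then activated by cooling 37→26 °C with 2.5 µM xanthurenic acid. Male: exflagellation by automated time-lapse microscopy at 20 min, three readings per well. Female: after 24 h at 26 °C, Cy3 anti-Pfs25 staining, four fields counted. Inhibition versus DMSO and 20 µM Gentian Violet controls; four independent repeats.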

[11] = tested on: Plasmodium falciparum; experiment: as §2, with “female” for “male”; assay type: functional; in short: as §3
[12] = tested on: Plasmodium berghei; experiment: Antiplasmodial activity against liver stage of luciferase-expressing transgenic Plasmodium berghei sporozoites infected in human HepG2 cells administered 18 hrs before infection and measured after 48 hrs by luciferase reporter gene assay; assay type: functional, organism-based
In short: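 HepG2 cells (3×10^3) plated overnight; compound (10^-4 to 10^-9 M) added 18 h before infection with 1×10^5 freshly isolated luciferase-expressing P. berghei sporozoites from Anopheles stephensi salivary glands; culture 48 h, luciferase activity taken as parasite viability; atovaquone positive control.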

[13] = tested on: Plasmodium falciparum; experiment: Antiplasmodial activity against early ring stage of Plasmodium falciparum assessed as increase in free heme levels after 32 hrs by UV-Vis spectrophotometry; assay type: functional, organism-based
[14] = tested on: Plasmodium falciparum; experiment: Antiplasmodial activity against early ring stage of Plasmodium falciparum assessed as decrease in hemozoin accumulation after 32 hrs by UV-Vis spectrophotometry; assay type: functional, organism-based
[15] = tested on: Mus musculus; experiment: Toxicity in Swiss mouse assessed as survival at 1000 mg/kg, po measured up to 30 days; assay type: organism-based; conditions: in vivo, 720 h
In short: (§4)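 Single 1000 mg/kg dose given to mice by gavage or ip injection, 3 mice per group. Survival and body weight followed against untreated controls over 30 days of observation.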

[16] = tested on: Mus musculus; experiment: Toxicity in Swiss mouse assessed as effect on body weight at 1000 mg/kg, po measured after 30 days; assay type: organism-based; conditions: in vivo, 720 h; in short: as §4
[17] = tested on: Plasmodium berghei; experiment: Antiplasmodial activity against Plasmodium berghei NK65 infected in Swiss mouse assessed as reduction in parasitemia at 50 mg/kg, po administered via gavage for 3 consecutive days post infection measured on day 5 post infection relative to control; assay type: functional; set-up: scale not given: the % may be the effect or the level left
In short: (§5)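 P. berghei NK65 suppressive test: adult Swiss outbred mice (20±2 g) inoculated ip with 1×10^5 infected red cells, randomized to groups, dosed daily for three days by oral gavage or ip injection with test compound at 50 mg/kg in 3% (v/v) DMSO; CQ 20 mg/kg and vehicle groups in parallel. Giemsa-stained tail-blood smears on days 5, 7, 9; inhibition = [(C−T)/C]×100 versus untreated control.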

[18] = tested on: Plasmodium berghei; experiment: Antiplasmodial activity against Plasmodium berghei NK65 infected in Swiss mouse assessed as reduction in parasitemia at 50 mg/kg, ip administered for 3 consecutive days post infection measured on day 5 post infection relative to control; assay type: functional; set-up: scale not given: the % may be the effect or the level left; in short: as §5
[19] = tested on: Plasmodium berghei; experiment: Antiplasmodial activity against Plasmodium berghei NK65 infected in Swiss mouse assessed as reduction in parasitemia at 50 mg/kg, po administered via gavage for 3 consecutive days post infection measured on day 9 post infection relative to control; assay type: functional; set-up: scale not given: the % may be the effect or the level left; in short: as §5
[20] = tested on: Plasmodium berghei; experiment: Antiplasmodial activity against Plasmodium berghei NK65 infected in Swiss mouse assessed as reduction in parasitemia at 50 mg/kg, ip administered for 3 consecutive days post infection measured on day 9 post infection relative to control; assay type: functional; set-up: scale not given: the % may be the effect or the level left; in short: as §5
[21] = tested on: Plasmodium berghei; experiment: Antiplasmodial activity against Plasmodium berghei NK65 infected in Swiss mouse assessed as mouse survival at 50 mg/kg, po administered for 3 consecutive days post infection measured on day 9 post infection (reference value: 19 +/- 5 days); assay type: functional
[22] = tested on: Plasmodium berghei; experiment: Antiplasmodial activity against Plasmodium berghei NK65 infected in Swiss mouse assessed as assessed as mouse survival at 50 mg/kg, ip administered via gavage for 3 consecutive days post infection measured on day 9 post infection (reference value: 19 +/- 5 days); assay type: functional
[23] = tested on: Plasmodium berghei; experiment: Antiplasmodial activity against Plasmodium berghei NK65 infected in Swiss mouse assessed as reduction in parasitemia at 50 mg/kg, po administered via gavage for 3 consecutive days post infection measured on day 7 post infection relative to control; assay type: functional; set-up: scale not given: the % may be the effect or the level left; in short: as §5
[24] = tested on: Plasmodium berghei; experiment: Antiplasmodial activity against Plasmodium berghei NK65 infected in Swiss mouse assessed as reduction in parasitemia at 50 mg/kg, ip administered for 3 consecutive days post infection measured on day 7 post infection relative to control; assay type: functional; set-up: scale not given: the % may be the effect or the level left; in short: as §5
[25] = tested on: Mus musculus; experiment: Toxicity in Swiss mouse assessed as survival at 1000 mg/kg, ip measured up to 30 days; assay type: organism-based; conditions: in vivo, 720 h; in short: as §4
[26] = tested on: Mus musculus; experiment: Toxicity in Swiss mouse assessed as effect on body weight at 1000 mg/kg, ip measured after 30 days; assay type: organism-based; conditions: in vivo, 720 h; in short: as §4
[27] = tested on: Plasmodium falciparum; experiment: Antiplasmodial activity against Plasmodium falciparum assessed as fractional inhibitory concentration index at IC50 concentration in presence of artesunate by isobologram plot analysis
[28] = tested on: HepG2; experiment: Cytotoxicity against human HepG2 cells assessed as reduction in cell viability after 24 hrs by MTT assay; assay type: cell-based; conditions: HepG2, 24 h
In short: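 HepG2 cells in RPMI-1640 with 10% heat-inactivated serum, seeded 5×10^3 per well, allowed to adhere 18 h at 37 °C, then exposed to compound (400–6.2 µM) for 24 h at 37 °C, 5% CO2. MTT (5 mg/mL) for 3 h, formazan dissolved in DMSO, absorbance 570 nm with 630 nm background; viability as percent of untreated control.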

[29] = tested on: Plasmodium berghei; experiment: Antiplasmodial activity against Plasmodium berghei NK65 infected in Swiss mouse assessed as reduction in parasitemia at 20 mg/kg, po administered via gavage for 3 consecutive days post infection measured on day 5 post infection relative to control; assay type: functional; set-up: scale not given: the % may be the effect or the level left; in short: as §5
[30] = tested on: Plasmodium berghei; experiment: Antiplasmodial activity against Plasmodium berghei NK65 infected in Swiss mouse assessed as reduction in parasitemia at 20 mg/kg, ip administered for 3 consecutive days post infection measured on day 5 post infection relative to control; assay type: functional; set-up: scale not given: the % may be the effect or the level left; in short: as §5
[31] = tested on: Plasmodium berghei; experiment: Antiplasmodial activity against Plasmodium berghei NK65 infected in Swiss mouse assessed as reduction in parasitemia at 20 mg/kg, po administered via gavage for 3 consecutive days post infection measured on day 7 post infection relative to control; assay type: functional; set-up: scale not given: the % may be the effect or the level left; in short: as §5
[32] = tested on: Plasmodium berghei; experiment: Antiplasmodial activity against Plasmodium berghei NK65 infected in Swiss mouse assessed as reduction in parasitemia at 20 mg/kg, ip administered for 3 consecutive days post infection measured on day 7 post infection relative to control; assay type: functional; set-up: scale not given: the % may be the effect or the level left; in short: as §5
[33] = tested on: Plasmodium berghei; experiment: Antiplasmodial activity against Plasmodium berghei NK65 infected in Swiss mouse assessed as reduction in parasitemia at 20 mg/kg, po administered via gavage for 3 consecutive days post infection measured on day 9 post infection relative to control; assay type: functional; set-up: scale not given: the % may be the effect or the level left; in short: as §5
[34] = tested on: Plasmodium berghei; experiment: Antiplasmodial activity against Plasmodium berghei NK65 infected in Swiss mouse assessed as reduction in parasitemia at 20 mg/kg, ip administered for 3 consecutive days post infection measured on day 9 post infection relative to control; assay type: functional; set-up: scale not given: the % may be the effect or the level left; in short: as §5
[35] = tested on: Plasmodium berghei; experiment: Antiplasmodial activity against Plasmodium berghei NK65 infected in Swiss mouse assessed as assessed as mouse survival at 20 mg/kg, ip administered for 3 consecutive days post infection measured on day 9 post infection (reference value: 19 +/- 5 days); assay type: functional
[36] = tested on: Plasmodium berghei; experiment: Antiplasmodial activity against Plasmodium berghei NK65 infected in Swiss mouse assessed as assessed as mouse survival at 20 mg/kg, po administered via gavage for 3 consecutive days post infection measured on day 9 post infection (reference value: 19 +/- 5 days); assay type: functional

In the case of `COc1ccc2c(c1)nc(-c1ccc(NC(=O)OC(C)(C)C)cc1)c1[nH]ccc12`, the IC50 ([1]; read-out: IC50) is reported as 39 nM, the IC50 ([1]; read-out: pIC50 (converted)) is reported as 39.8 nM and the IC50 [2] is reported as 33 nM. The IC50 [3] was 39 nM, the IC50 [4] was 50 nM and the IC50 [5] was 28 nM. The IC50 [6] was 41 nM, the Activity [7] was “Active” and the Survival [8] was 14%. It also gave a Survival [9] of 6%, an inhibition at 1 µM [10] of 7% and an inhibition at 1 µM [11] of 2%. For the same molecule, the IC50 [12] was 76 nM, the Activity [13] was “Dose-dependent effect” and the Activity [14] was “Dose-dependent effect”. For the same molecule, the Activity [15] was “Non-Toxic”, the Activity [16] was “Non-Toxic” and the Activity [17] was 62%. The Activity [18] was 61%, the Activity [19] was 55% and the Activity [20] was 58%. For the same molecule, the Survival [21] was 25 days, the Survival [22] was 24 days and the Activity [23] was 54%. The Activity [24] was 34%, the Activity [25] was “Non-Toxic” and the Activity [26] was “Non-Toxic”. The FIC [27] was 1.
In the case of `CCN(CC)CCCC(C)Nc1ccnc2cc(Cl)ccc12` (centres undefined) [CHLOROQUINE], the EC50 [28] is reported as 384 µM, the Survival [8] is reported as 16% and the Survival [9] is reported as 8%. The Activity [29] was 100%, the Activity [30] was 100% and the Activity [31] was 100%. It also gave an Activity [32] of 100%, an Activity [33] of 100% and an Activity [34] of 100%. The Survival [35] was over 30 days and the Survival [36] was over 30 days.
